hiPSC survival – enhancers of single-cell hiPSC survival, primary screen, ATPlite luminescence; survival enhancement, % at 20 µM; 360,000 compounds, 0.044% hits; 100% = ROCK inhibitor wells, 0% = DMSO; in the data active means survival enhancement above about 18%;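 further: cells exposed to compounds for 16 hours before the ATP read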
MIN6 prolif – inducers of MIN6 beta-cell proliferation, primary screen, ATP luminescence, uHTS | proliferation, % at 10 µM | 330,000 compounds, 0.29% hits | MIN6 cells proliferation, ATPlite luminescence, 48 h; cells starved in 0.2% serum; 100% = growth in 10% serum;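 active means compounds whose signal lies at least 3.5 SD above the mean of all wells on their plate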
Rev-erbA mod – modulators of Rev-erb alpha DNA binding, primary screen, biochemical, FITC-DNA, fluorescence polarization, uHTS. Nuclear receptor subfamily 1 group D member 1 (Homo sapiens), P20393. Rev-erbα–FITC-DNA binding, 90 min. 370,000 compounds, 0.79% hits. AID 1259318, 2017. activity, % at 10 µM;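 active means activity above about 14%, limit read from the data; passing the limit was not always enough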
Target sequence (P20393 whole entry, looked up): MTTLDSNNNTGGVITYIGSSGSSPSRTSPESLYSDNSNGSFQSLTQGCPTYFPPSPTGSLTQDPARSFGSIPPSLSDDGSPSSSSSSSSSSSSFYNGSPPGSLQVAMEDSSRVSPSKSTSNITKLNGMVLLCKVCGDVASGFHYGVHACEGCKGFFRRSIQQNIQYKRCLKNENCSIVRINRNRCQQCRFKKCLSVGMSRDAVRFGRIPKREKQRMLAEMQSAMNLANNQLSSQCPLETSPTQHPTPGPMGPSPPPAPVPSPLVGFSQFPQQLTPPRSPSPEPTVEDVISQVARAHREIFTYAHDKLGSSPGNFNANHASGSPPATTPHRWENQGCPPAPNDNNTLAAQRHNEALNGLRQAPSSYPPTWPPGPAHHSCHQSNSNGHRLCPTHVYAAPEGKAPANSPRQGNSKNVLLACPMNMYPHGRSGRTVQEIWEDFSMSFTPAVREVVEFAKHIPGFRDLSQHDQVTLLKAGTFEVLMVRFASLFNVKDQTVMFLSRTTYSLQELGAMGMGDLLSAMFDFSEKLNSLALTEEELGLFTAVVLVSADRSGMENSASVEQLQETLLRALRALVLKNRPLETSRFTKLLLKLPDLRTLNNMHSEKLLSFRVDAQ
T cruzi repl – inhibitors of intracellular T. cruzi growth, primary screen, luminescence, NIH3T3 host cells | T. cruzi beta-gal in NIH3T3, 90 h | 300,000 compounds, 1.4% hits | inhibition, % (test concentration not listed);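 active means mean inhibition across valid replicates above about 55%, limit read from the data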;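 further: signal also drops with host cell toxicity which is not excluded here; higher percent means less beta-gal luminescence so fewer parasites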
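Test system: β-gal T. cruzi (Tulahuen C4) inside NIH/3T3 cells / Quantity: 5,000 cells/well / Measured by: luminescence from GalScreen with 0.05% NP40, read after 60 min / Medium: DMEM plus 2% FBS / Measure: parasite load inhibition, % / Reagent: Tulahuen C4 trypomastigotes, 5000/well / Schedule: co-culture of at least 90 h after 3 h attachment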
PG9 binder – binders of HIV-1 gp120 antibody PG9, primary screen, biochemical, TR-FRET; TR-FRET gp120-PG9 antibody binding; inhibition, % at 6.7 µM; 360,000 compounds, 0.43% hits; in the data active means inhibition above about 8.5%
TAG inh – inhibitors of triacylglycerol accumulation, primary screen, cell-based, uHTS, fluorescence, H9c2 | AID 651582, 2012 | H9c2 cells, Nile Red lipid (TAG) fluorescence; cells loaded with 200 µM oleic acid | inhibition, % at 12.5 µM | 230,000 compounds, 0.66% hits;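 active means pattern-corrected inhibition of lipid staining of at least 50% with the nuclear-stain viability signal not falling by more than 50%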
Each line names hits and unclear results; the compound was inactive in the other large screens. Sampled rows, rich in hits. Any-hit rate of the full collection: about 2.9%.

Oc1cccc(C(Nc2nccs2)c2ccc3cccnc3c2O)c1 (centres undefined)	T cruzi repl 92
CCN(c1ccccc1)S(=O)(=O)c1ccc(C(=O)Nc2nnc(C3CC3)o2)cc1	T cruzi repl 71.8 (no result: TAG inh)
O=C(Cn1ncc(Cl)c(Cl)c1=O)N1CCN(Cc2ccccc2)CC1	T cruzi repl 67, TAG inh 64 (no result: MIN6 prolif)
Cc1ccc(C(=O)NNc2cc(N3CCCC3)nc(N3CCCC3)n2)cc1	T cruzi repl 81 (no result: hiPSC survival, Rev-erbA mod, PG9 binder, TAG inh)
C/C(CC1CC(C)(C)OC1=O)=N\NC(N)=S (centres undefined)	none
COc1cc(OC)cc(C(=O)Nn2cc(C(=O)Nc3ccccc3F)c3ccccc3c2=O)c1	none (no result: TAG inh)
CCOC(=O)C1C(=O)CC(C)(O)C(C(=O)OCC)C1c1ccc(SC)cc1 (centres undefined)	none (no result: TAG inh)
CCOC(=O)c1c(-c2ccccc2)oc2ccc(OCC(O)CNCCN(C)C)cc12 (centres undefined)	T cruzi repl 79 (no result: TAG inh)
COc1cc(NC(=O)c2ccc([N+](=O)[O-])o2)ccc1NC(=O)c1cccs1	T cruzi repl 86
Cc1cc(=O)oc2c(C)c(OC(C)C(=O)NCCCn3ccnc3)ccc12 (centres undefined)	none (no result: TAG inh)
CC(=O)c1ccc(N2CCN(C(=O)c3ccc(Cn4c(=S)[nH]c5ccc(N6CCOCC6)cc5c4=O)cc3)CC2)cc1	T cruzi repl 70.0
Cc1cc(NS(=O)(=O)c2ccc(NC(=O)CSc3nnc(-c4ccco4)n3N)cc2)nc(C)n1	none
OC(COC(c1ccc(Cl)cc1)c1ccc(Cl)cc1)CN1CCc2ccccc2C1 (centres undefined)	T cruzi repl 62 (no result: TAG inh)
O=C(O)c1ccccc1/C=N/Nc1ccc(S(=O)(=O)N2CCOCC2)cc1[N+](=O)[O-]	none
COc1ccc2c(c1)c(C(O)CN1CCC(Cc3ccccc3)CC1)c(C)n2C (centres undefined)	none
Cc1cccc(OCCNc2cc(N3CCN(C)CC3)ccc2[N+](=O)[O-])c1	T cruzi repl 67 (no result: TAG inh)
O=C1C(c2cc(=O)c3ccccc3[nH]2)=C(O)c2ccccc21	none (no result: TAG inh)
O=C(CSc1cccc[n+]1[O-])Nc1ccccc1Oc1ccccc1	T cruzi repl 82
C/C(=N\NC(=O)COc1ccc(C(C)(C)C)cc1)c1ccc(OC(F)F)cc1	none (no result: TAG inh)
CN(C)S(=O)(=O)c1cc(NC(=O)c2ccc(-n3ccnc3)c([N+](=O)[O-])c2)ccc1Cl	none (no result: TAG inh)
Cc1nc2ccc(NC(=O)c3ccc([N+](=O)[O-])cc3[N+](=O)[O-])cc2s1	T cruzi repl 79.4
Cc1nn(C(C)C)c(C)c1CN1CCCC(CCC(=O)NCc2ccccc2F)C1 (centres undefined)	T cruzi repl 58
CCc1ccc(NC(=O)c2cnc(N3CCN(c4ccccn4)CC3)c3ccccc23)cc1	T cruzi repl 60 (no result: TAG inh)
O=C(c1ccc(F)cc1)C1CCN(C(=O)Nc2ccc(F)cc2)CC1	none
COc1cccc(OCCCn2cc(/C=C3/C(=N)N4C=C(C)SC4=NC3=O)c3ccccc32)c1	T cruzi repl 57 (no result: TAG inh)
O=C(NC1CCCC1)C(c1ccco1)N(C(=O)c1ccco1)c1ccccc1 (centres undefined)	none (no result: TAG inh)
CN1CCN(c2ccc(S(=O)(=O)N3CCCCC3)cc2NC(=O)CCc2ccccc2)CC1	none (no result: T cruzi repl)
O=C(NCc1cc(F)ccc1F)C1CCC(=O)N(C2CCCCCC2)C1 (centres undefined)	none (no result: TAG inh)
COc1ccccc1CCN1C(=S)NC(C)(C)CC1(C)O (centres undefined)	none (no result: Rev-erbA mod)
C=C1SC(Nc2c(C)cccc2C)=NC12CCCCC2	T cruzi repl 64.3
O=C(NC1CCN(Cc2ccccc2)CC1)C1CCN(S(=O)(=O)c2ccccc2)CC1	T cruzi repl 57 (no result: TAG inh)
COc1ccc(S(=O)(=O)NCC(c2cccnc2)N2CCN(C)CC2)cc1C (centres undefined)	none
CCn1nnc(NC(=O)c2ccc([N+](=O)[O-])o2)n1	T cruzi repl 61
CC(=O)Nc1ccc(CN2CCCC(CCC(=O)NCc3ccccc3F)C2)cc1 (centres undefined)	none
O=C(COC(=O)c1cccc(-n2cnnn2)c1)c1ccccc1	none
CCCN(CCC)CCCNC(=S)Nc1ccc2nc(N3CCN(C)CC3)cc(C)c2c1	T cruzi repl 57
COC(=O)c1ccc(OC)c(CN2CCCN(Cc3cc(C)ccc3C)S2(=O)=O)c1	T cruzi repl 69 (no result: TAG inh)
CCOc1cc(CNCCc2ccc(S(N)(=O)=O)cc2)ccc1OCc1ccc(Cl)cc1	TAG inh 67
CC(=O)Nc1sc2c(c1-c1nc3ccccc3s1)CN(C(C)C)C2	none (no result: hiPSC survival, MIN6 prolif, T cruzi repl, PG9 binder, TAG inh)
CC1CCCN(CCCOc2ccc(Cl)cc2Br)C1 (centres undefined)	none (no result: TAG inh)
Cc1cc(C(=O)C(C)OC(=O)c2ccc(NC(=O)CC#N)cc2)c(C)n1-c1ccc(OC(F)F)cc1 (centres undefined)	none (no result: T cruzi repl)
O=C1/C(=C/c2cccnc2)SC(=NCc2ccccc2)N1Cc1ccccc1	T cruzi repl 63
COc1ccc2nc(-n3c(C)ccc3C)sc2c1	none (no result: TAG inh)
O=S(=O)(Cc1ccccc1)NCC1CCCN(Cc2ccc(F)c(F)c2)C1 (centres undefined)	T cruzi repl 61
COc1ccc(S(=O)(=O)N2CCCC2CNC(=O)c2cccc(OC)c2)cc1 (centres undefined)	none
Oc1ccc2ccccc2c1/C=N/Nc1nnc(-c2ncc[nH]2)c2ccccc12	T cruzi repl 58
CCn1c(/C=C/Nc2ccccc2)[n+](CC)c2ccc(Cl)cc21	none (no result: TAG inh)
O=c1[nH]c(Sc2ccc([N+](=O)[O-])cc2[N+](=O)[O-])nc2ccccc12	T cruzi repl 61
COc1cc(C(CCN2CCOCC2)c2c(OC)cc(OC)c3c(-c4ccccc4)cc(=O)oc23)cc(OC)c1OC (centres undefined)	none (no result: MIN6 prolif, T cruzi repl)
CCn1c(SCC(=O)Nc2ccc(F)cc2)nc2ccccc2c1=O	none (no result: TAG inh)
C=COCCCNc1ncnc2sc(-c3ccccc3)cc12	none (no result: TAG inh)
O=[N+]([O-])c1cccc(-c2ccc(C(=S)N3CCN(c4ccc(F)cc4)CC3)o2)c1	none (no result: TAG inh)
CNS(=O)(=O)c1cc(Cl)ccc1Sc1ccccc1C(=O)O	none
Cc1ccc(-c2cc(C(F)F)nc(NCc3cccs3)n2)cc1	none (no result: TAG inh)

Compound activity as filed in PubChem.
